The values below come from ChEMBL document CHEMBL1141778, “Iminosugar-producing Thai medicinal plants” (J Nat Prod, 2005).

A short description of assay [1]: Inhibition of alpha-L-fucosidase. The essentials: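 Bovine epididymis alpha-L-fucosidase at pH 5.5 with the matching p-nitrophenyl glycoside as substrate. The reaction was stopped with 400 mM Na2CO3, and released p-nitrophenol was read at 400 nm.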
For assay [2], the target named is T1, Sucrase-isomaltase, intestinal (Rattus norvegicus, UniProt P23739). Put plainly: Inhibition of rat intestinal sucrase. The method, boiled down: (§1)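 Enzyme source was brush border membranes prepared from rat small intestine, assayed at pH 5.8 with sucrose (sucrase) or isomaltose (isomaltase) as substrate. Released D-glucose was quantified colorimetrically with a glucose test kit.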

Assay [3] addresses T1, Sucrase-isomaltase, intestinal. As to the kind of experiment: Inhibition of rat intestinal isomaltase. The method, boiled down:
as §1

Assay [4] is described as follows: (§2) Inhibition of almond beta-glucosidase. Also on record: species or system Prunus dulcis. The essentials: (§3)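 The substrate was the matching p-nitrophenyl glycoside. Reactions were terminated with 400 mM Na2CO3, and liberated p-nitrophenol was measured spectrophotometrically at 400 nm.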
Assay [5] is described as follows: Inhibition of bovine liver beta-galactosidase. Also noted: species or system Bos taurus. The method, boiled down:
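Bovine liver beta-galactosidase at pH 6.8 with the matching p-nitrophenyl glycoside substrate. Stopped by adding 400 mM Na2CO3; released p-nitrophenol was measured at 400 nm.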

Assay [6] has as its system Prunus dulcis. Described as §2. The method, boiled down:
as §3

Activity calls are given as the source filed them. The rule behind the calls is not given here.

T1 sequence (P23739 1-1013 limits assumed): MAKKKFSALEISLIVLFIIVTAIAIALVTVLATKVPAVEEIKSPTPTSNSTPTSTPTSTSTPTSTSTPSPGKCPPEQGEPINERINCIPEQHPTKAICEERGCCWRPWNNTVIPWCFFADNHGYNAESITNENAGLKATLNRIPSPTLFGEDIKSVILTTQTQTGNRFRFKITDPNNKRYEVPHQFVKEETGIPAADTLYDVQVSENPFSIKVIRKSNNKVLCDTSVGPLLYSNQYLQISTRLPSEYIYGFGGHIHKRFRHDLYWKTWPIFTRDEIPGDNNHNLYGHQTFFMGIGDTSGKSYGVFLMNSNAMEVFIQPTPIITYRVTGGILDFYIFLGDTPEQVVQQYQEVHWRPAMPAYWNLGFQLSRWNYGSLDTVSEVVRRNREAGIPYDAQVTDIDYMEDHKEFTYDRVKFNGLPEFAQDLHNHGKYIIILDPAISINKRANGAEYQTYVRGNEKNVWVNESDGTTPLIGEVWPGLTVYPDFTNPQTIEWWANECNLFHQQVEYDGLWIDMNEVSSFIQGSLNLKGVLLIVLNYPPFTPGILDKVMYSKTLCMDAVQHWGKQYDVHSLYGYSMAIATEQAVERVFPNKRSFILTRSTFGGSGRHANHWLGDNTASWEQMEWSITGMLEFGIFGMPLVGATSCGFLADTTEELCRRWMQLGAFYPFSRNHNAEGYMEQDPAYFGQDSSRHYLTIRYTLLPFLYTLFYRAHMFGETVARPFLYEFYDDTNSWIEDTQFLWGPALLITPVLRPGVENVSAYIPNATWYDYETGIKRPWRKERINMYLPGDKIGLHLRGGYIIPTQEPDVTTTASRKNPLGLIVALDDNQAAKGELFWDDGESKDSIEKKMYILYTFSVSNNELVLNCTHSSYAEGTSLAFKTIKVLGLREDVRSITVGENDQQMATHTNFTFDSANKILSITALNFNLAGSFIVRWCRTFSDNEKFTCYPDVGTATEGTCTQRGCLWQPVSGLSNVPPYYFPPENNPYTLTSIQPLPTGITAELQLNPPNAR
T1 sequence (P23739 1014-1841 limits assumed): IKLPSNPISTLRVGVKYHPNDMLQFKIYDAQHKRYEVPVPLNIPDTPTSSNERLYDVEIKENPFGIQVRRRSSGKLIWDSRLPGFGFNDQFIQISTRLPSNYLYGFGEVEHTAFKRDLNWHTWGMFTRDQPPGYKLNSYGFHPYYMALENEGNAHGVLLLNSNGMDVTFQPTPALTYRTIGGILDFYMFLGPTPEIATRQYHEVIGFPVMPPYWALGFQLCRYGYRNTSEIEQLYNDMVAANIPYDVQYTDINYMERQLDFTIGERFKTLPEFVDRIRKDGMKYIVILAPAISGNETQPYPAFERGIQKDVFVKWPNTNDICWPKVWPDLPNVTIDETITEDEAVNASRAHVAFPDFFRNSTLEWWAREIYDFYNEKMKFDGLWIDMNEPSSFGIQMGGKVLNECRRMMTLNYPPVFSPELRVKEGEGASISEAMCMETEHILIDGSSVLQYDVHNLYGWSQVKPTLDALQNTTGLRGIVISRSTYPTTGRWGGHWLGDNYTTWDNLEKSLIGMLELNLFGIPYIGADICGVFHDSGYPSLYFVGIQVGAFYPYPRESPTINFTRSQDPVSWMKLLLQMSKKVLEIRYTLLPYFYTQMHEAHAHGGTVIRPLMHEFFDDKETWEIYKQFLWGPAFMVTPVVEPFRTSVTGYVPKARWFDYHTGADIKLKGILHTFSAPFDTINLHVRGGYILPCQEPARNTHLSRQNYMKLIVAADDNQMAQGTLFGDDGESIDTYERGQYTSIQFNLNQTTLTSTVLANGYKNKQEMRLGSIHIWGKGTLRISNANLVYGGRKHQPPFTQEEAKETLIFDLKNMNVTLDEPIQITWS

Compound `C[C@@H]1O[C@@H](O[C@@H]2CN[C@H](CO)[C@@H](O)[C@@H]2O)[C@H](O)[C@H](O)[C@H]1O` displayed a Ki in assay [1] of 0.06 µM. `OC[C@H]1NC[C@@H](O[C@H]2O[C@H](CO)[C@H](O)[C@H](O)[C@H]2O)[C@@H](O)[C@@H]1O`: in assay [1], the result was inactive. Consider `OC[C@H]1NC[C@@H](O[C@@H]2O[C@H](CO)[C@@H](O)[C@H](O)[C@H]2O)[C@@H](O)[C@@H]1O`, for which the outcome in assay [1] was inactive. With `OC[C@H]1O[C@H](OC[C@H]2NC[C@@H](O)[C@@H](O)[C@@H]2O)[C@H](O)[C@@H](O)[C@@H]1O`, in assay [1], affinity was put at a Ki of 19 µM. As for `OC[C@@H]1N[C@H](CO)[C@@H](O)[C@@H]1O`, the IC50 is 1000 µM in assay [2], 1000 µM in assay [3] and 320 µM in assay [4]. Turning to `OC[C@H]1N[C@H](CO)[C@@H](O)[C@H]1O`, the values for the IC50 in assay [5] and in assay [4] were 3.3 µM and 7.8 µM, respectively.

`OC[C@H]1N[C@H](CO)[C@@H](O[C@@H]2O[C@H](CO)[C@@H](O)[C@H](O)[C@H]2O)[C@@H]1O` displayed an IC50 in assay [5] of 270 µM. Moreover, the result in assay [6] was inactive. Turning to `OC[C@H]1NC[C@@H](O)[C@@H](O[C@@H]2O[C@H](CO)[C@@H](O)[C@H](O)[C@H]2O)[C@@H]1O`, the result in assay [1] was inactive. Take `OC[C@H]1NC[C@@H](O)[C@@H](O)[C@@H]1O[C@@H]1O[C@H](CO)[C@@H](O)[C@H](O)[C@H]1O`: the result in assay [1] was inactive.
